Assay [1] has as its target Fibroblast growth factor receptor 1 (Homo sapiens, UniProt P11362). Description: Inhibition of [32P]ATP incorporated (phosphorylation) into glutamate-tyrosine copolymer substrate by human fibroblast growth factor receptor 1. Put shortly: (§1)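 Enzymes were intracellular tyrosine kinase domain fragments (human FGFR-1 […], mouse PDGFR-β […]), 60–75 ng per reaction, in 25 mM HEPES pH 7.4 with 150 mM NaCl, 10 mM MnCl₂, 0.2 mM sodium orthovanadate, Glu-Tyr (4:1) random copolymer substrate and varied inhibitor. Reactions were started with [³²P]ATP (0.4 μCi), run 10 min at 25 °C and stopped with 15% TCA. IC50 was taken as the concentration reducing ³²P incorporation into the copolymer.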

Assay [2] addresses Platelet-derived growth factor receptor beta (Mus musculus, UniProt P05622). Description: Inhibition of [32P]ATP incorporated (phosphorylation) into glutamate-tyrosine copolymer substrate by mouse platelet-derived growth factor receptor beta. Put shortly: as §1
The target of assay [3] is T1, Platelet-derived growth factor receptor (PDGFr) (Rattus norvegicus, UniProt P20786+Q05030). Description: Inhibition of Platelet-derived growth factor receptor beta autophosphorylation in Rat aorta vascular smooth muscle cells(RAVSMC).
For assay [4], the target named is T1, Platelet-derived growth factor receptor (PDGFr). Description: Inhibition of Platelet-derived growth factor receptor beta autophosphorylation in Rat aorta vascular smooth muscle cells(RAVSMC).

Sequence of Fibroblast growth factor receptor 1 (P11362 whole entry, the tested form may be a part): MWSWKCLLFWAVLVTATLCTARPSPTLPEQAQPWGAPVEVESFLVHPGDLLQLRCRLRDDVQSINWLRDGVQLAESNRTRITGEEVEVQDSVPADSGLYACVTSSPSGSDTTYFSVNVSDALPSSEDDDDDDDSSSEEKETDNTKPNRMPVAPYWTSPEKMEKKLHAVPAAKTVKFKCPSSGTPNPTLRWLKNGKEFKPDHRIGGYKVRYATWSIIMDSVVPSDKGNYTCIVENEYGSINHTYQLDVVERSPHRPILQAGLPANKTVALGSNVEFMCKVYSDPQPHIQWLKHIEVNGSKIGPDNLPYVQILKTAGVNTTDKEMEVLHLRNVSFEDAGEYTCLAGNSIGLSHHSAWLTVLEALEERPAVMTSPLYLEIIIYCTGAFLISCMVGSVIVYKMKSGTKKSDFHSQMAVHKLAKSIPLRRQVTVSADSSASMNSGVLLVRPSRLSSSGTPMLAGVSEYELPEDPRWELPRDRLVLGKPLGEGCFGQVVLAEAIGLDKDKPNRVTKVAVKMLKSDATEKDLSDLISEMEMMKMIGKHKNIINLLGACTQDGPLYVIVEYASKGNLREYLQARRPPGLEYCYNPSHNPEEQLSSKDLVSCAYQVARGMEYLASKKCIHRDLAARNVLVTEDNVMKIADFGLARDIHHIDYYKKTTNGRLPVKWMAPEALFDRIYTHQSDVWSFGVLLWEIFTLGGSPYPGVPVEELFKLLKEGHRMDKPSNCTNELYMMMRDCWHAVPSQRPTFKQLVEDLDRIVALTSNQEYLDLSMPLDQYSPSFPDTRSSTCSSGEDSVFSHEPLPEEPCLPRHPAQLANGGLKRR
Sequence of Platelet-derived growth factor receptor beta (P05622 whole entry): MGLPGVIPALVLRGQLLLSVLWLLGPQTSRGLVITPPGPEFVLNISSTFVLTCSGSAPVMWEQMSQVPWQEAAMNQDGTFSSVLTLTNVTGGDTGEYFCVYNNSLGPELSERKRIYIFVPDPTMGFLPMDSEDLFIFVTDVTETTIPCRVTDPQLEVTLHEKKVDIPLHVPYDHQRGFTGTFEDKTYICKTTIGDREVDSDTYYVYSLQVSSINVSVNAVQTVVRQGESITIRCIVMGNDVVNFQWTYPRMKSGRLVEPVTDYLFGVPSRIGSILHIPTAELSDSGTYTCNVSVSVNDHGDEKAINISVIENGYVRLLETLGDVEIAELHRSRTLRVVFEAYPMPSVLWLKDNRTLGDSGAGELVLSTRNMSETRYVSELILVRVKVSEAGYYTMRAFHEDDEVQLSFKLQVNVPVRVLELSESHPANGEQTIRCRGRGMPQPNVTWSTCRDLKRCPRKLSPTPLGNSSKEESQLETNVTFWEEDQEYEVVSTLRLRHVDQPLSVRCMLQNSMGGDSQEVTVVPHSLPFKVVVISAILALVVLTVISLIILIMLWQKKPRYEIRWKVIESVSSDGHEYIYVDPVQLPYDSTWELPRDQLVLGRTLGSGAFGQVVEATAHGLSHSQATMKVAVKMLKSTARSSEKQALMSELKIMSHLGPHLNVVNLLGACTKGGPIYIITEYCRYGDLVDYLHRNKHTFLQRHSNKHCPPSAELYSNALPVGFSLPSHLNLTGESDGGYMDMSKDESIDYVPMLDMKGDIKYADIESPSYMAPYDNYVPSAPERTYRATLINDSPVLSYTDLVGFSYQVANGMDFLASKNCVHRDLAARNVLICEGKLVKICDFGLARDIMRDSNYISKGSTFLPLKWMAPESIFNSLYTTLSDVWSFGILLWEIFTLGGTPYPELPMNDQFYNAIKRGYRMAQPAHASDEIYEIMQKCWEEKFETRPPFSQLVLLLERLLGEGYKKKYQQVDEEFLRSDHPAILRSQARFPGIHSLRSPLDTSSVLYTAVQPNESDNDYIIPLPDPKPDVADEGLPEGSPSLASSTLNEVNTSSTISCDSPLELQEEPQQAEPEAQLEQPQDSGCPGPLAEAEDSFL

In the case of `COc1cc2ncn(-c3ccccc3)c2cc1CO`, the figures for the IC50 in assay [1] and in assay [2] were 11 µM and 0.37 µM, respectively. Regarding `C=CCc1c(O)ccc2c1ncn2-c1ccccc1`, the IC50 in assay [1] and in assay [2] was more than 50 µM each time.

For the molecule `COc1c(O)ccc2c1ncn2-c1ccccc1`, the IC50 in assay [1] and in assay [2] was more than 50 µM throughout.

As to `COc1ccc2c(c1)ncn2-c1ccc(N)cc1`, the values for the IC50 in assay [2] and in assay [3] were 0.28 µM and 1.36 µM, respectively.

Take `OCC(O)COc1ccc2c(c1)ncn2-c1ccccc1` (stereo not drawn): the IC50 (usually the midpoint of a concentration-inhibition curve) in assay [2] was found to be 0.31 µM. For the molecule `C=CCOc1ccc2c(ncn2-c2ccccc2)c1Br`, the IC50 in assay [1] and in assay [2] was more than 50 µM throughout. In the case of `c1ccc(-n2cnc3cc(OCC4CO4)ccc32)cc1` (stereo not drawn), the results for the IC50 in assay [1] and in assay [2] were 18 µM and 0.32 µM, respectively. In assay [2], `C=CCOc1ccc2c(c1)ncn2-c1ccccc1` yielded an IC50 of 0.61 µM.

In the case of `COC(=O)c1cc2c(cc1OC)ncn2-c1ccccc1`, the IC50 in assay [2] turned out to be 0.87 µM. In assay [2], `NCCOc1ccc2c(c1)ncn2-c1ccccc1` came in with an IC50 of 0.65 µM.

Regarding `CN(C)CCCOc1ccc2c(c1)ncn2-c1ccccc1`, in assay [2], the IC50 came to 0.15 µM.

Regarding `c1ccc(-n2cnc3cc(SCCCN4CCOCC4)ccc32)cc1`, the IC50 in assay [1] is 24 µM; in assay [2], more than 50 µM. In assay [2], `Oc1cccc2c1ncn2-c1ccccc1` gave an IC50 of 14 µM.

Take `Oc1ccc2c(ncn2-c2ccccc2)c1Br`: the IC50 in assay [1] and in assay [2] was more than 50 µM each time. As to `COc1cc2ncn(-c3ccccc3)c2cc1C=O`, the IC50 was 25 µM in assay [1] and 1 µM in assay [2].

As for `c1ccc(-n2cnc3cc(OCCN4CCOCC4)ccc32)cc1`, the IC50 in assay [2] was 0.73 µM; in assay [4] it was 0.79 µM.

Molecule `OCCCCOc1ccc2c(c1)ncn2-c1ccccc1` registered an IC50 in assay [2] of 0.45 µM. With `CCOc1ccc2c(c1)ncn2-c1ccccc1`, the IC50 in assay [1] amounted to 26 µM; in assay [2], 0.24 µM. Molecule `COc1ccc2c(ncn2-c2ccccc2)c1O` gave an IC50 in assay [1] of more than 50 µM. `CCCOc1ccc2c(c1)ncn2-c1ccccc1` came in with an IC50 in assay [2] of 0.25 µM. On to `CN(C)CCCCOc1ccc2c(c1)ncn2-c1ccccc1`, for which the IC50 is 6.8 µM in assay [1] and 0.16 µM in assay [2]. The corresponding values for `COc1ccc2c(ncn2-c2ccccc2)c1OC` are more than 50 µM and more than 50 µM. The like results for `CSc1ccc2c(c1)ncn2-c1ccccc1` were, in that order, 27 µM and 0.74 µM. In assay [2], `c1ccc(-n2cnc3cc(OCCCN4CCOCC4)ccc32)cc1` displayed an IC50 of 0.17 µM.
